Columns and labels:
Type in all cases: binding
[1] = In vitro retinol titration by fluorescence enhancement; settings: read-out: Kd for retinol; apo-RBP^HA, PBS, fluorescence ex 330 nm, em 460 nm
Procedure, shortened: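 Apo RBP-HA was immunopurified from serum-free HeLa conditioned medium, eluted with HA peptide, dialyzed into PBS and checked for homogeneity by gel. Equal amounts of protein (380 nM) were loaded with fresh all-trans retinol (0 to 5 µM) for 1 hr in PBS. Retinol fluorescence enhancement (ex 330, em 460 nm) was read on a microplate reader. Parallel runs used PBS with 0.1% phosphatidylcholine vesicles.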

STRA6 = target: T1, STRA6 (Homo sapiens, UniProt Q9BX79); assay: STRA6-RBP equilibrium and kinetic analysis by ELISA on STRA6+ HEK293T cells; settings: read-out: Kd for STRA6, apo RBP^HA, 90 min at 37°C
T1 sequence (Q9BX79 1-667): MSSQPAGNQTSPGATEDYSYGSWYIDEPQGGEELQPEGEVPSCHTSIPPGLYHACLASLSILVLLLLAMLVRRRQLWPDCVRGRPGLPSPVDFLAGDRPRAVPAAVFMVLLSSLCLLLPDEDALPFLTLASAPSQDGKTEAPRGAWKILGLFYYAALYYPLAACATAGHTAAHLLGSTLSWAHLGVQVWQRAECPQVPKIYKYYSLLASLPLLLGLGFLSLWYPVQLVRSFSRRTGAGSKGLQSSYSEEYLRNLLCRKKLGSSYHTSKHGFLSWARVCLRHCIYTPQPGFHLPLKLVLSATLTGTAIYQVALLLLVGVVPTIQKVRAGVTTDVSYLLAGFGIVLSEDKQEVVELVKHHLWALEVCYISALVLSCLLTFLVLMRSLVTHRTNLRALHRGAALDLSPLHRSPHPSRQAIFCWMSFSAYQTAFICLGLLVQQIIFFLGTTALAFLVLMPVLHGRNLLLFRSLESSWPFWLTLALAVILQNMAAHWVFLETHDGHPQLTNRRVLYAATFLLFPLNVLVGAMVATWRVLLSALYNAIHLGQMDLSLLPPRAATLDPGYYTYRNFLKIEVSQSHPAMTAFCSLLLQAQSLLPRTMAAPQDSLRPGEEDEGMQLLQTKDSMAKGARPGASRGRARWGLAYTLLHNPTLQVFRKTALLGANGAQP
Procedure, shortened: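 Cells transfected with STRA6myc or vector were grown on poly-D-lysine. They were incubated 90 min at 37°C with medium containing 0–80 µg/mL apo RBP-HA and 0.5% BSA, washed in ice-cold HBSS, and bound RBP was eluted with 25 mM glycine HBSS pH 3. RBP was quantified by ELISA, with control-cell binding subtracted. Kd came from isotherms and reciprocal plots. TTR affinity was measured by SPR, running a TTR series over captured apo His-RBP.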

human TTR = assay: RBP-TTR coimmunoprecipitation from HeLa conditioned media; settings: HeLa cotransfected, HA immunoprecipitates
Procedure, shortened: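 HeLa cells cotransfected with myc-tagged TTR plus wild-type or mutant N-terminal HA-tagged human RBP plasmids. Secreted RBP complexes pulled from conditioned media with anti-HA agarose beads and washed in PBS. Western blot of immunoprecipitates probed first for TTR, then for HA.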

In the case of serum retinol binding protein [WT], the Kd [1] is reported as ~80 nM, the Kd (STRA6) is reported as 59 nM and the “interaction with human TTR in coimmunoprecipitation” value (human TTR) is reported as “interacted strongly”.
